The full list was thinned out, with hits kept by preference.
Insulin prom act – TRM-6 insulin promoter activation | TRM-6 cells, insulin promoter eGFP reporter, imaging; plate-scaled: unstimulated 0, stimulated control 100 | activation, % at 2 µM | 130,000 compounds, 0.81% hits;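 active means activation at 2 µM above a set limit, confirmed on inspection of the cell images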;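 further: share of cells whose green reporter signal exceeds an intensity cutoff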
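System – human fetal islet-derived TRM-6 cells with tamoxifen-inducible insulin promoter–eGFP reporter · Amount – 1,000 cells per well · Schedule – overnight tamoxifen, then two-day compound incubation at 37 °C · Detection – high-content imaging of fixed cells with Hoechst nuclear stain · Read-out – percent cells above green-intensity threshold, converted to percent activation versus plate controls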
Numbers without * were called inactive.

SMILES | Insulin prom act
Cn1c(CNc2ccc(Cl)cc2)nnc1SCCN1CCCCC1 | -4.8
CC(C)c1cc(NCC2CCCO2)n2c(nc3ccccc32)c1C#N (configuration not stated) | 78.6*
CCCCCNC(=O)C(C)Sc1ccc(Cl)cc1 (configuration not stated) | 164.3
CC(=O)N[C@@H](C)C(=O)OC(C)C(=O)Nc1cccc([N+](=O)[O-])c1 (some centres not stated) | 391.7*
CC[N+]1=C(C)C(C)(C)c2cc(C)ccc21 | 488.2*
O=C(NCc1ccccn1)c1ccc(Cl)cc1Cl | 272.2
CCN(CC)CCCn1c(C)cc2c(c1=O)C(c1ccc(OC)c(OC)c1OC)C(C#N)=C(N)O2 (configuration not stated) | 50.0
COc1ccc(N2CCN(C(=O)C34CCC(C)(C(=O)C3)C4(C)C)CC2)cc1 (configuration not stated) | -5.7
CCN1/C(=C\C=C(C(C)=O)C(C)=O)Sc2ccccc21 | 669.2*
Cc1cc(Nc2ccccc2C(=O)O)nc2nc3ccccc3c(=O)n12 | 146.2*
O=C(Nc1ccncc1)c1cccs1 | -9.7
CCOC(=O)C(NC(=O)c1ccccc1)(OCc1ccc(F)cc1)C(F)(F)F (configuration not stated) | 6.5
CNC(=O)CSCc1c(F)cccc1Cl | -81.2
CCCS(=O)(=O)c1c(S(=O)(=O)CCC)c2cnccn2c1C(=O)c1ccc(Cl)cc1 | 8.3
O=C(Cc1c(F)cccc1Cl)N1CCCC1 | 557.1*
CC1CCCCC1NC(=S)Nc1ccc(Cl)cc1Cl (configuration not stated) | -5.3
CC(O)C(=O)N/N=C/c1cccc(Cl)c1Cl (configuration not stated) | -6.8
C=CCNC(=O)c1ccc(N(C)S(=O)(=O)c2ccc(OC)cc2)cc1 | 6.7
CCOC(=O)CSc1nc(N)nc(C)c1Cl | -7.1
O=C(COc1ncnc2ccc(Br)cc12)NCc1ccc2c(c1)OCO2 | 9.1
CCOC(=O)C(C(=O)N1CCOCC1)C1CCCCC1 (configuration not stated) | 286.4
COC(=O)C(CCSC)NC(=O)CNS(=O)(=O)c1ccc(Cl)cc1 (configuration not stated) | 0.0
O=C(Nc1ccc2c(c1)C(=O)N(CC1CCCO1)C2=O)c1ccccc1Br (configuration not stated) | 2.9
CC(Sc1nc(NCc2ccccc2)nc(N2CCOCC2)n1)C(=O)Nc1ccccc1 (configuration not stated) | 7.7
COc1cc(OC)cc(C(=O)N[C@H](C(=O)OCC(=O)Nc2ccc(C)cc2C)C(C)C)c1 | 7.7
SMILES | Insulin prom act
O=C(OCc1nnc(-c2ccc(Cl)cc2)o1)c1ccc(=O)n(Cc2ccccc2)n1 | 2.7
CNC(=O)/C(C#N)=C\c1ccc(CNS(=O)(=O)c2ccccc2)o1 | 2.6
COc1ccc(CNC(=O)c2ccccc2SC)cc1 | 258.8
CCOC(=O)c1nn(-c2ccccc2F)c(C)c1C(C)=O | 2.4
COCc1ccc(CN2CCc3c([nH]c4ccccc34)C2C(C)(C)C)o1 (configuration not stated) | 231.3*
C=CCn1c(CNC(=O)c2ccccc2C)nnc1SCC(=O)NC1CCCC1 | 304.7
CC(C)(C)C(=O)Nc1cc(C(F)(F)F)ccc1N1CCOCC1 | -14.3
CCOc1cc2[nH]c(=O)n(CC3CCC(C(=O)NCCCOC)CC3)c(=O)c2cc1OCC (configuration not stated) | 171.4*
CCOC(=O)NC(c1ccccc1)C1CCCCC1=O (configuration not stated) | -8.3
Cc1cc(Cl)ccc1OCC(=O)Nc1ccccc1N1CCOCC1 | 362.9
Cc1cccc(N2C(S)=C(C#N)C(=O)NC23CCCCC3)c1 | 0.0
CCOc1ccc(S(=O)(=O)N2c3ccccc3CC2C)cc1 (configuration not stated) | 257.1
CCCNC(=O)N[C@@H](Cc1ccccc1)C(=O)OC | -7.1
Cc1cc(C)c(NC(=O)CN2C(=O)NC3(CCCCC3)C2=O)c(C)c1 | -6.5
COC(=O)C1=C(C)N(c2cccc(C(C)=O)c2)C(=O)C1 | 475.0*
COC(=O)C1=C(C)Nc2c(c(=O)n(C)c(=O)n2C)C1c1ccc(C)cc1 (configuration not stated) | -9.1
O=C(NCCCn1ccnc1)c1cccc(S(=O)(=O)NCc2ccccc2)c1 | 400.0*
N=c1c2c(-c3ccccc3)c(-c3ccccc3)n(Cc3ccco3)c2ncn1CCO | 326.7
COc1ccc2[nH]c(=O)c(CN(C(=O)c3ccccn3)c3ccccc3)cc2c1 | 200.0*
CC(=O)Nc1cc(Cl)ccc1OS(=O)(=O)c1ccc(C)cc1 | -6.5
CCN1C(=O)CC(N2CCN(c3cccc(OC)c3)CC2)C1=O (configuration not stated) | 0.0
Cc1c(Cl)c(-c2n[nH]c(=S)n2Cc2ccco2)nn1C | 8.5
COc1cc(-c2nc(Cc3c(F)cccc3Cl)no2)cc(OC)c1OC | -70.0
c1ccc(Cc2nnc3sc(-c4ccc5c(c4)OCO5)nn23)cc1 | 7.7
O=C(Nc1ncc2c(n1)CC(c1ccco1)CC2=O)c1ccccc1 (configuration not stated) | 6.7
SMILES | Insulin prom act
CCc1ccccc1NC(=O)c1nnn(CC(=O)Nc2cccc(C)c2C)c1N | -8.3
O=C(NCc1cccnc1)C1c2ccccc2C(=O)N1C1CCCCCCC1 (configuration not stated) | 156.3*
CCCCC(=O)Nc1ccc(NC(=O)C2CC2)nc1 | 8.1
CC(Sc1nc2ccccc2[nH]1)C(=O)Nc1ccccc1F (configuration not stated) | 8.3
CCOc1ccc(/C=N/Nc2nc(N3CCCC3)nc(N3CCCC3)n2)cc1OC | -5.7
COC(=O)CSc1nnc(-c2ccccc2OC)n1-c1ccc(C)cc1 | 8.6
COc1ccccc1/C=C1\CCCC2=C1Nc1nnnn1C2c1ccccc1OC (configuration not stated) | -80.0
Cc1ccc(S(=O)(=O)NNC(=O)C2COc3ccccc3O2)cc1 (configuration not stated) | -6.9
COc1ccc(Oc2nc(SC)nc3ccsc23)cc1 | -6.7
CC(C)Cc1ccc(C(C)NC(=O)c2ccc(=O)[nH]c2)cc1 (configuration not stated) | 350.0*
Cc1ccc(/C=C/C(=O)NCCc2c[nH]c3ccccc23)o1 | 466.7*
Cc1cc(-c2ccccc2)c(C#N)c(N)n1 | -3.6
O=C(Nc1cccc2c1C(=O)NC2=O)c1ccc(N2C(=O)CCC2=O)cc1 | -5.3
O=C(CSc1nc2ccccc2[nH]1)NCCc1ccc(Cl)cc1 | 3.7
Cc1ccsc1C=C1C(=O)c2ccccc2C1=O | 312.5*
Cc1ccc(N2CCN(c3ccc(NC(=O)CCC(=O)O)cc3)CC2)cc1 | -73.3
Cc1ccc(OCC(=O)Nc2ccc(S(=O)(=O)N3CCOCC3)cc2)c([N+](=O)[O-])n1 | 0.0
Cc1ccccc1CN1CCc2c(OCC(=O)N3CCCc4ccccc43)cccc2C1=O | 128.0*
O=C(NCCCn1ccnc1)c1cccc(S(=O)(=O)Nc2ccccc2F)c1 | -9.1
Cc1ccccc1-c1noc(-c2cccs2)n1 | -80.0
CC(=O)c1ccc(OCCCC(=O)Nc2ccc(C)c(S(=O)(=O)N(C)C)c2)cc1 | -8.1
Clc1cc2nc3ccccn3c2cc1Cl | -5.7
O=C1/C(=C/c2ccco2)CCC1C1CCCC1 (configuration not stated) | -7.1
Cn1c(-c2cccs2)[n+](C)c2ccccc21 | 8.7
O=C(O)CC1SC(=Nc2ccccc2)N(c2ccccc2)C1=O (configuration not stated) | 3.8
SMILES | Insulin prom act
CCOC(=O)c1nnc(-c2ccccc2)nc1Sc1ccccc1Cl | 9.7
C=C(C)C1CC=C(C)/C(=N/NC(=O)c2cccs2)C1 (configuration not stated) | -9.8
Cc1cc(Cl)ccc1OCC(=O)N1CCCCC1 | -6.7
O=C1CCCC(=O)N1c1ccc(O)cc1 | 266.7*
CCn1cc(C(=O)Nc2ccc(F)c(F)c2)cn1 | -7.1
O=[N+]([O-])c1ccc(Cl)c(/C=N/NC(=S)Nc2ccccc2)c1 | 4.5
COc1ccccc1NC(=O)C1=C(C)NC(=O)NC1c1cc(C)cs1 (configuration not stated) | 111.1
CC12CCC(C(=O)Nc3ccccc3N3CCOCC3)(CC1=O)C2(C)C (configuration not stated) | 8.3
